This data set can be described thus: Toxicity liver stage against HepG2, at 10uM. The format is cell-based. Set-up: test concentration 10 uM, cell line HepG2-A16-CD81EGFP. The settings on record: human, HepG2-A16-CD81EGFP cells; read-out: INHIBITION
In outline: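 Uninfected HepG2-A16-CD81EGFP cells, 3 × 10^3 per well, 1536-well, plated on prespotted compound at 10 μM final, parasite-free screening media added to match infected plates; puromycin 10 μM positive, DMSO 0.5% negative; run in parallel with 48 h PbLuc assay at 37 °C, 5% CO2; viability by CellTiter-Glo luminescence, normalized to controls.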
Regarding `COCCO[C@H]1COCCN(Cc2ccc(OC)cc2)C1`, the cytotoxicity at 10 µM was 9.71%.

Regarding `CC(C)NC(=O)CN1CCCNCC1`, the cytotoxicity at 10 µM was -0.616%. Consider `O=C(CSC1=NS(=O)(=O)c2cc(F)ccc2N1)Nc1ccc(Cl)cc1`, for which the cytotoxicity at 10 µM stood at 8.93%. Under `COC1(CNC(=O)CCCc2ccccc2)CCSC1` (stereo unspecified) stands 4.68%. In the case of `Cc1cccc(CN2CCC3(CCC(C(=O)N(C)C)O3)CC2)n1` (stereo unspecified) it was 3.14%; in that of `COc1cc(OC)cc(C2SCC(=O)Nc3ccsc32)c1` (stereo unspecified), -1.16%. In the case of `CCOC(=O)c1s/c(=N\C(=O)COc2cnc(C)cc2O)[nH]c1C` it was 5.56%; in that of `COc1ccc(C)cc1-c1[nH]c2ccccc2c1C(=O)O`, 0.806%; in that of `CCC(C)c1noc(C2CCN(C(=O)c3cccnc3)CC2)n1` (stereo unspecified), -10.7%. On to `CC(C)(C)C(=O)N1CCCC1c1cc(CO)[nH]n1` (stereo unspecified), for which the cytotoxicity at 10 µM came out at 1.61%. Turning to `CCS(=O)(=O)N1C[C@@H](c2cc(O)nc(C)n2)[C@H](c2ccccc2F)C1`, the cytotoxicity at 10 µM is 7.17%. Consider `CC(=O)N1CCC1c1cc(N2CC(O)C2)nc(C)n1` (stereo unspecified), for which the cytotoxicity at 10 µM amounted to 5.76%.

`O=C1CN(C(=O)C2CN(c3cccc(Cl)c3)CCO2)CCN1` (stereo unspecified): the cytotoxicity at 10 µM is -1.77%. In the case of `O=C1NC2(CCN(CC(=O)N3CCOCC3)CC2)Nc2ccccc21`, the cytotoxicity at 10 µM was -1.71%. Under `COCCC(=O)N1C[C@@H](c2cccc(OC)c2)[C@@]2(CCCCC(=O)N2)C1` stands 9.47%; under `CCCn1cc(S(=O)(=O)N(C)Cc2nonc2C)c(C)n1`, 12.7%.

For the molecule `CC(=O)N1C[C@H]2CCCN(S(=O)(=O)c3ccc(Cl)s3)[C@H]2C1`, the cytotoxicity at 10 µM is -2.32%. Take `Cc1n[nH]c(C)c1CCC(=O)NCC1(O)CCN(c2ccccn2)C1` (stereo unspecified): the cytotoxicity at 10 µM was -1.08%. In the case of `c1ccc2ncc(CC3CNCCOC3)cc2c1` (stereo unspecified) it was -3.93%; in that of `COc1ncc(CN2CCCC2c2[nH]ncc2C(=O)N(C)C)cn1` (stereo unspecified), -0.116%. In the case of `CNC(=O)C1(C)CN(Cc2cn(C)c3ccc(F)cc23)CCO1` (stereo unspecified) it was 0.187%; in that of `O=C(NCCc1ccccc1)C1CCN(C(=O)Cn2cncn2)C1` (stereo unspecified), 2.55%. In the case of `Cn1cc(C(=O)N2CCCC(Cc3cncc4ccccc34)C2)cn1` (stereo unspecified) it was -13.2%. `O=C(O)COCC(=O)NC1CC2(CCCCC2)Oc2ccccc21` (stereo unspecified): the cytotoxicity at 10 µM was -28.5%.

Consider `CNC(=O)C1(c2cnccn2)CCCN1C(=O)c1ccc(F)cc1` (stereo unspecified), for which the cytotoxicity at 10 µM was found to be 0.918%. Under `CC(C)(C)c1nnc(NCc2ccc(F)cc2)o1` stands 6.88%.

Turning to `CCn1cnnc1CNC(=O)NCC(O)c1ccc(OC)cc1` (stereo unspecified), the cytotoxicity at 10 µM came out at 5.66%.

Regarding `Cc1ccc(S(N)(=O)=O)cc1C(=O)NC1CCCN(C)C1` (stereo unspecified), the cytotoxicity at 10 µM is -1.96%. Under `COC(=O)c1ccc(S(=O)(=O)N2CCCn3ncnc32)s1` stands 19.8%; under `CC1CCN(c2ccc(C(=O)N3CCCC3c3nncn3C)cn2)CC1` (stereo unspecified), -1.88%. Consider `COc1ccc(Cl)cc1CCNC(=O)NCc1noc(C)n1`, for which the cytotoxicity at 10 µM is -4.76%. With `Cc1cc(C2CCCN(C(=O)COc3cccc(F)c3)C2)n[nH]1` (stereo unspecified), the cytotoxicity at 10 µM stood at 5.95%.

As for `NC(=O)C1CCN(C(=O)CSC2CCCc3ccccc32)CC1` (stereo unspecified), the cytotoxicity at 10 µM stood at 1.4%. In the case of `CC(CS(C)(=O)=O)N(C(=O)Nc1cc(F)ccc1Cl)C1CC1` (stereo unspecified) it was -4.15%; in that of `CNC(=O)C1CCCCN1C(=O)c1cn(CCOC)c2ccccc12` (stereo unspecified), -0.408%; in that of `CCOc1cncc(N2CCN(c3ccccc3F)CC2)n1`, -0.0195%. Under `CC(O)CNCc1c[nH]nc1-c1cc2ccccc2o1` (stereo unspecified) stands 0.788%; under `COc1ccc(S(=O)(=O)NCCC(=O)NCc2ccoc2)cc1OC`, 10.8%; under `Cc1ccc(C2COCCN2C(=O)c2ccsc2)o1` (stereo unspecified), -2.55%. In the case of `Cc1c(CC(=O)N2CCSCC2)nnn1-c1cccc(Cl)c1` it was -3.89%; in that of `CC(C)CN1CCN(C(=O)c2cc(=O)c3ccccc3[nH]2)CC1`, -4.92%; in that of `CC(NC(=O)Cn1cc(C(N)=O)c(-c2ccccc2)n1)C1CC1` (stereo unspecified), -7.9%. For `Cc1cc(OC(F)F)c(C(=O)N2CC[C@H](O)C2)s1`, the cytotoxicity at 10 µM is 9.67%.

As to `Cc1cc(Br)ccc1C(=O)Nc1c(C(N)=O)n[nH]c1C`, the cytotoxicity at 10 µM was -2.58%. In the case of `Cc1nc2c(s1)C(N(C)C(=O)NCCCC(C)(C)CO)CCC2` (stereo unspecified) it was -3.43%; in that of `O=C(CCOCC(F)(F)F)NS(=O)(=O)c1cccnc1`, 0.946%. In the case of `COCCN1CCC(CNC(=O)C2(S(C)(=O)=O)CCCC2)CC1` it was -9.61%.

As to `CC(C)(C)C(=O)NS(=O)(=O)c1ccc(C#N)c(C(F)(F)F)c1`, the cytotoxicity at 10 µM was determined as 1.38%.

For the molecule `c1ccc(NCc2ccsc2)c(Cn2cncn2)c1`, the cytotoxicity at 10 µM was determined as 1.42%. In the case of `CCCc1nc(C[S+]([O-])Cc2cn3cccc(C)c3n2)no1` (stereo unspecified) it was 2.48%. In the case of `Cc1ccc(CNC2CCN(CCc3ccncc3)CC2)s1` it was -13.9%. Under `CC(Sc1nnnn1C1CCOCC1)C(=O)NC1CCCCC1` (stereo unspecified) stands 18.3%; under `Cc1nc(CN2CCCC(N(C)CCc3cccs3)C2)no1` (stereo unspecified), -21.8%; under `O=C1[C@H]2CN(S(=O)(=O)C3CC3)C[C@H]2CN1CC1CC1`, 1.8%. Take `CO[C@H]1CCN(C(=O)Cc2ccccn2)[C@H]1Cc1ccncc1`: the cytotoxicity at 10 µM turned out to be 2.26%. In the case of `CCC[C@@H]1CN(S(=O)(=O)c2ccc3[nH]c(=O)[nH]c3c2)C[C@H]1NC(C)=O` it was -7.19%.

For the molecule `Cc1cc2ccccc2n1CCC(=O)NCCN(C)S(C)(=O)=O`, the cytotoxicity at 10 µM was found to be 5.56%.

On to `Cc1cc2c(=O)n(CCOCCO)cnc2s1`, for which the cytotoxicity at 10 µM came to 8.72%. In the case of `Cc1nc(-c2cccc(N3CCC(NC4CCSC4)CC3)c2)cs1` (stereo unspecified), the cytotoxicity at 10 µM came out at 2.86%.

`CCCC(=O)N1CCC(N2CC[C@@](O)(CCOC)[C@H](C)C2)CC1`: the cytotoxicity at 10 µM is -3.58%.

In the case of `CCn1c(Cn2cncn2)nnc1C1CCN(Cc2ccccn2)CC1`, the cytotoxicity at 10 µM was 9.78%.

For the molecule `CN(C)Cc1nnc(C(=O)N(C)Cc2ccc(C(F)(F)F)cc2)o1`, the cytotoxicity at 10 µM is -6.72%.

As to `CC(CN1CC[C@@H]2CCCC[C@@H]2C1)n1cnc2ccccc21` (stereo partly specified), the cytotoxicity at 10 µM stood at 7.16%. Take `CCOC(=O)N1CCN(C(=O)C(C)n2ccnc2C(C)C)CC1` (stereo unspecified): the cytotoxicity at 10 µM is -9.28%. In the case of `COc1ccc(CN2C[C@@H](CN(C)C)[C@@H](CO)C2)cc1OC` it was -1.19%. `CCCc1cncnc1N1CCC2(CCC(=O)N(C3CCCC3)C2)CC1`: the cytotoxicity at 10 µM amounted to 2.61%.

For the molecule `Cc1ccc(C2(CN3CCCC3)CCNCC2)nc1`, the cytotoxicity at 10 µM is -12.8%. In the case of `COc1cc2nc3n(c(=O)c2cc1OC)CCN(C)CC3` it was 2.39%. For the molecule `CCOCC(O)CN1CCN(C(=O)c2cc(F)cc(F)c2)CC1` (stereo unspecified), the cytotoxicity at 10 µM came to 8.1%. Under `Cc1ccc(CC(=O)N2CCCC(c3nccs3)C2)cn1` (stereo unspecified) stands -2.01%; under `Cc1ccc(N(CCC#N)C(=O)CN2CCCC2c2ccsc2)cc1` (stereo unspecified), -9.01%. Under `CC(C)NC(=O)NCc1ccc(C(=O)NC(C)Cn2cccn2)cc1` (stereo unspecified) stands -1.46%; under `O=C(CCn1cncn1)NCC(c1ccco1)N1CCCCC1` (stereo unspecified), -2.97%; under `O=C(c1cc(F)ccc1F)C1CCN(C(=O)c2cnccn2)CC1`, -27.2%. Under `CNc1cc2c(nn1)CCN(C(=O)c1coc(Br)c1)C2` stands -13.6%. For the molecule `COc1c(CNCC(O)c2ccccc2)c(C(C)C)nn1C` (stereo unspecified), the cytotoxicity at 10 µM was -16.5%.

Consider `Cc1cc(NC(=O)CN2CCn3c(nnc3C3CC3)C2)no1`, for which the cytotoxicity at 10 µM is -7.32%.

As to `Cc1n[nH]c(=O)c2c(NC(=O)CN3CCC(C)CC3)oc(C)c12`, the cytotoxicity at 10 µM is -1.5%. Under `Cc1ncc2c(n1)CN(CCCc1nc3ccccc3o1)CC2` stands 6.81%; under `O=C(c1cccc(CNCC2CNc3ccnn3C2)c1)N1CCCC1` (stereo unspecified), 6.26%.

On to `CCn1cc(NC(=O)NCC(O)CN2CCCCC2)cn1` (stereo unspecified), for which the cytotoxicity at 10 µM is 3.75%. Under `O=C(Nc1cccnc1)[C@H]1C[C@H]2OCC[C@H]2N(C(=O)c2ccsc2)C1` stands -1.24%; under `Cc1ccc(CN2CCC3(CC2)NC(=O)CC3c2ccccc2)s1` (stereo unspecified), -1.39%; under `CC(=O)N1CCN(Cc2ccc(C)o2)CC2(CC(=O)N(C)C2)C1` (stereo unspecified), -2.01%. Under `Fc1ccc(CN2CCC(c3n[nH]c4ncccc34)CC2)cc1F` stands 9.12%; under `O=C1[C@H]2CN(Cc3ccoc3)C[C@H]2CN1CCN1CCCC1`, 1.05%; under `Cc1ccc(CN2CCc3nnc(CN4CCCC4=O)n3CC2)o1`, -4.28%. For the molecule `CC(C)CN1CC[C@@H]2[C@@H]1CCN2C(=O)N(C)C`, the cytotoxicity at 10 µM is -0.88%. In the case of `CC1c2ncc(CNC(=O)C3CC3)n2CCN1CC1CCC1` (stereo unspecified) it was -3.15%; in that of `CS(=O)(=O)N1CCOCC2(CN(Cc3ccco3)CCO2)C1` (stereo unspecified), -5.04%. `Cc1ccc(N2CC[C@H]3O[C@@H](C(=O)N4CCCCO4)CC[C@H]32)nn1`: the cytotoxicity at 10 µM was determined as 5.37%. Under `CCS(=O)(=O)N1CCc2onc(COc3ccccn3)c2C1` stands -4.72%; under `O=C(C1=CCCCC1)N1CCC2(CC1)COC(COc1ccccn1)C2` (stereo unspecified), -1.88%; under `O=C(NCCn1nc(C2CCNC2)c2cccnc21)c1ccccn1` (stereo unspecified), -25.7%. For the molecule `COc1ccc(-n2cc3[nH]c(=O)[nH]n3c2=O)cc1`, the cytotoxicity at 10 µM is -0.106%.

On to `Cn1cc(C(=O)N2C[C@H]3CC(Oc4ccccc4)C[C@H]3C2)cn1` (stereo partly specified), for which the cytotoxicity at 10 µM was found to be 3.6%.

These data come from ChEMBL document CHEMBL4513216, “Probing the Open Global Health Chemical Diversity Library for Multistage-Active Starting Points for Next-Generation Antimalarials” (ACS Infect Dis, 2020).
